Measured values gathered from unrelated publications.
Target: Ephrin type-A receptor 8 (EPHA8, Homo sapiens, UniProt P29322)
Sequence (P29322 28-1005, as in one of the studies): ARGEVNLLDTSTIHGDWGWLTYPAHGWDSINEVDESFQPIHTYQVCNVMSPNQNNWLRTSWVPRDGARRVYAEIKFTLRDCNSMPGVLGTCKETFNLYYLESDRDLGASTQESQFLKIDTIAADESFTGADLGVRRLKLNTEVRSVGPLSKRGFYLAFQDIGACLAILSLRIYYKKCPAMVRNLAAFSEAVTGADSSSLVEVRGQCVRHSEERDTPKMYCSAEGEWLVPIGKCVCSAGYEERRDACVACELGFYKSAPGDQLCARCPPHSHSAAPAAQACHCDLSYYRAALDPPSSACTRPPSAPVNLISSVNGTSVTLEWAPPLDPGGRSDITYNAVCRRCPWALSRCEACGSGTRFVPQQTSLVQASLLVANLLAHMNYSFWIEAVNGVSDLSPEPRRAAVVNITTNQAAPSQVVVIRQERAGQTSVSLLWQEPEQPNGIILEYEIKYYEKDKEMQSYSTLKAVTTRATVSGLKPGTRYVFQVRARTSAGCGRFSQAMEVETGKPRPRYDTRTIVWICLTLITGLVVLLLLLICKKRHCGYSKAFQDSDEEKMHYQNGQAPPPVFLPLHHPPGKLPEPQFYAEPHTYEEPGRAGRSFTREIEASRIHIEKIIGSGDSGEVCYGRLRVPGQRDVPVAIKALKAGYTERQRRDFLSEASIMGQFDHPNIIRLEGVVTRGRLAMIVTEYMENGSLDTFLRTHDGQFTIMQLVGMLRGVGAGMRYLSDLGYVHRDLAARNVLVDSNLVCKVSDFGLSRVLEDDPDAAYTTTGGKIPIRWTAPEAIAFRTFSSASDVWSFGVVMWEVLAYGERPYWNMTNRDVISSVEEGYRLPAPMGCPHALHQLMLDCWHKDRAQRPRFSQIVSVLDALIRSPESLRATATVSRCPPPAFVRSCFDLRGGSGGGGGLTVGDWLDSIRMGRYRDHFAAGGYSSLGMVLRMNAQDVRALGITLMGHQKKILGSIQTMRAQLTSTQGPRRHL

COc1cc2ncnc(Nc3ccc(Oc4ccccc4)c(C)c3C)c2cc1OC  inhibition (enzyme activity, inhibitor; 1 µM): 6%
O=C(Nc1cnn(-c2csc(C(=O)NC3COC3)c2)c1)Nc1c(F)cccc1Cl  remaining activity (enzyme activity, inhibitor; 5 µM): 93.8%
Cc1ccc(C(=O)NCc2ccsc2)cc1C#Cc1cn(C(C)C)c2ncnc(N)c12  activity vs control (enzyme activity, inhibitor; 1 µM): 6%
O=C(NCCCC1CCCCC1)c1ccc(CNC(=O)c2cnn(-c3ccccc3)c2C(F)(F)F)cc1  remaining binding (cell-free assay, competition with immobilised ligand; 0.1 µM): 95%
CC(C)(C)c1nc2c(s1)c1nc(N)ncc1c1ccc(NS(=O)(=O)c3c(F)cccc3F)c(F)c12  remaining activity (enzyme activity, inhibitor, radiometric; 1 µM): 95%
Cc1ccc(Nc2nccc(N(C)c3ccc4c(C)n(C)nc4c3)n2)cc1S(N)(=O)=O  inhibition (enzyme activity, inhibitor; 10 µM): 81%
CC/C(=N\NC(=O)NCc1cccc(O)c1)c1ccc(O)c(C)c1O  inhibition (enzyme activity, inhibitor; 0.1 µM): -0.5%
COc1cc(-c2cc(-c3ccc(N4CCNCC4)cc3)cnc2C)cc(OC)c1OC  inhibition (enzyme activity, inhibitor; 1 µM): 10%
CNC(=O)c1cc(Oc2ccc(NC(=O)Nc3ccc(Cl)c(C(F)(F)F)c3)cc2)ccn1  inhibition (enzyme activity, inhibitor; 0.3 µM): 23%
Cc1cc(NC(=O)c2cccc3cc(-c4cccc5[nH]nc(N)c45)ccc23)ccc1F  activity vs control (enzyme activity, inhibitor; 0.1 µM): 97%
CCCOc1ccc([C@H]2[C@H](C(=O)O)[C@@H](c3ccc4c(c3)OCO4)CN2CC(=O)Nc2c(CC)cccc2CC)cc1  remaining binding (cell-free assay, competition with immobilised ligand; 1 µM): 98%
CCN(CC)CCNC(=O)c1c(C)[nH]c(/C=C2\C(=O)Nc3ccc(F)cc32)c1C  remaining signal (cell-free assay; 0.5 µM): 92.1%
O=C(NC[C@@H]1[C@H]2CN(C(=O)OCc3cc(C(F)(F)F)cc(C(F)(F)F)c3)C[C@@H]12)c1ccc2[nH]nnc2c1  remaining binding (cell-free assay, competition with immobilised ligand; 1 µM): 100%
CNC(=O)c1cc2c(Oc3ccc(NC(=O)C4(C(=O)Nc5ccc(F)cc5)CC4)cc3)ccnc2cc1OC  inhibition (enzyme activity, inhibitor, radiometric; 1 µM): 102%
O=C1Nc2ccc(Cl)cc2C1=Cc1cc(Cl)c(O)c(Cl)c1  remaining signal (cell-free assay; 0.5 µM): 91.5%
O=C1CCc2cc(Nc3cc(OC4CCOCC4)c([N+](=O)[O-])cc3Cl)ccc2N1  remaining binding (cell-free assay, competition with immobilised ligand; 1 µM): 100%
CCCOc1ccc(OC)c(F)c1C(=O)c1ccc(C(=O)N[C@@H]2CNC[C@H]2NC(=O)c2ccc3[nH]ncc3c2)cc1  remaining activity (enzyme activity, inhibitor; 10 µM): 95%
CO[C@H]1CC[C@H](CNc2ccc(S(=O)(=O)NC(=O)c3ccc(N4CCN(CC5=C(c6ccc(Cl)cc6)CC(C)(C)CC5)CC4)cc3Oc3cnc4[nH]ccc4c3)cc2[N+](=O)[O-])CC1  remaining binding (cell-free assay, competition with immobilised ligand; 1 µM): 84%
CC(C)(O)[C@H]1CC[C@H](Nc2ccc3ncc(-c4cccc(C(F)(F)F)c4)n3n2)CC1  remaining activity (enzyme activity, inhibitor; 1 µM): 84.3%
c1ccc(N2CCN(Cc3nc4ccccc4[nH]3)CC2)nc1  remaining binding (cell-free assay, competition with immobilised ligand; 1 µM): 100%
Cc1cnc(NC2CCOCC2)nc1-n1cnc(C(=O)NC(CN)c2cc(F)cc(Cl)c2)c1 (stereo not drawn)  remaining activity (enzyme activity, inhibitor, radiometric; 1 µM): 95%
